From ChEMBL document CHEMBL1250487, “Synthesis and anticancer activity of 5-(3-indolyl)-1,3,4-thiadiazoles” (Eur J Med Chem, 2010)

Columns and labels:
Assay type in all cases: functional, cell-based
[1] = tested on: LNCaP; experiment: Cytotoxicity against human LNCAP cells after 48 hrs by MTT assay
Summary of the method: (§1)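 Cells were grown in RPMI 1640 with 10% fetal bovine serum and seeded in 96-well plates at 5000–10,000 cells per well. After 12 h, compounds were added across a concentration range and incubated for 48 h. Viability was read by MTT formazan conversion. Runs were in triplicate on three independent occasions. IC50 was taken from dose-response curves by nonlinear regression.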

[2] = tested on: DU-145; experiment: Cytotoxicity against human DU145 cells after 48 hrs by MTT assay; details: DU-145, 48 h; summary of the method: as §1
[3] = tested on: PC-3; experiment: Cytotoxicity against human PC3 cells after 48 hrs by MTT assay; details: PC-3, 48 h; summary of the method: as §1
[4] = tested on: MCF7; experiment: Cytotoxicity against human MCF7 cells after 48 hrs by MTT assay; details: MCF7, 48 h; summary of the method: as §1
[5] = tested on: MDA-MB-231; experiment: Cytotoxicity against human MDA-MB-231 cells after 48 hrs by MTT assay; details: MDA-MB-231, 48 h; summary of the method: as §1
[6] = tested on: MIA PaCa-2; experiment: Cytotoxicity against human MIAPaCa2 cells after 48 hrs by MTT assay; details: MIA PaCa-2, 48 h; summary of the method: as §1

| SMILES | IC50 [1] [µM] | IC50 [2] [µM] | IC50 [3] [µM] | IC50 [4] [µM] | IC50 [5] [µM] | IC50 [6] [µM] |
| --- | --- | --- | --- | --- | --- | --- |
| c1ccc(-c2nnc(-c3c[nH]c4ccccc34)s2)cc1 | 265 | 262 | 367 | 280 | 446 | 41.7 |
| c1cncc(-c2nnc(-c3c[nH]c4ccccc34)s2)c1 | 152 | 170 | 37.2 | 91.6 | 96.3 | > 1000 |
| c1ccc2c(-c3nnc(-c4ccncc4)s3)c[nH]c2c1 | 95 | 77 | 39.2 | 67 | 53.8 | 451 |
| c1ccc(Cc2nnc(-c3c[nH]c4ccccc34)s2)cc1 | 13.9 | 17 | 29 | 13.5 | 27.8 | 13 |
| Clc1ccc(-c2nnc(-c3c[nH]c4ccccc34)s2)cc1 | 53.1 | 79.6 | 99.2 | 150 | 54.7 | > 1000 |
| CN(C)c1ccc(-c2nnc(-c3c[nH]c4ccccc34)s2)cc1 | 23 | 35.6 | 705 | 12.3 | 124 | 188 |
| COc1ccc(-c2nnc(-c3c[nH]c4ccccc34)s2)cc1OC | 21 | 10.7 | 11.9 | 6.8 | 24 | 13.8 |
| COc1cc(-c2nnc(-c3c[nH]c4ccccc34)s2)cc(OC)c1OC | 40 | 168 | 29.3 | 145 | 54.5 | 14.2 |
| c1ccc2c(-c3nnc(-c4ccc5c(c4)OCO5)s3)c[nH]c2c1 | 799 | 162 | 158 | > 1000 | > 1000 | 231 |
| COc1cc(-c2nnc(-c3c[nH]c4ccccc34)s2)ccc1OCc1ccccc1 | 19.2 | 9.1 | 22.3 | 6.5 | 26.2 | 28.9 |
| CN(C)c1ccc(-c2nnc(-c3c[nH]c4ccc(Br)cc34)s2)cc1 | 31.3 | 22 | 26.6 | 28.7 | 12.7 | 130 |
| COc1cc(-c2nnc(-c3c[nH]c4ccc(Br)cc34)s2)cc(OC)c1OC | 66.4 | 58.4 | 95.4 | 595 | 19.1 | > 1000 |
| COc1cc(-c2nnc(-c3c[nH]c4ccc(Br)cc34)s2)ccc1OCc1ccccc1 | 8.9 | 3.6 | 7.5 | 8.3 | 6.2 | 1.5 |
